Source: PubChem BioAssay (several laboratories)
An excerpt weighted towards active compounds, which were near 2.8% of everything screened.
m-calpain inh: blocks pig calpain II enzyme activity. purified calpain II, fluorogenic peptide substrate, 30 min. inhibition, % at 16 µM. 220,000 compounds, 0.37% hits;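 active = inhibition above about 50%, limit read from the data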
Mcl1-Noxa inh: disrupts binding of human Mcl-1 to Noxa peptide; TR-FRET Mcl-1/Noxa peptide binding, 2 h; inhibition, % at 21.7 µM; 220,000 compounds, 1.5% hits; AID 1022;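 active = compounds that cut the protein-peptide binding signal by more than 50% relative to plate controls in a single-dose test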;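 note: His-tagged Mcl-1 with rhodamine Noxa BH3 peptide and terbium anti-His antibody; 0% = Mcl-1 plus Noxa peptide wells and 100% = peptide-only wells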
Target sequence (Q07820 whole entry, looked up): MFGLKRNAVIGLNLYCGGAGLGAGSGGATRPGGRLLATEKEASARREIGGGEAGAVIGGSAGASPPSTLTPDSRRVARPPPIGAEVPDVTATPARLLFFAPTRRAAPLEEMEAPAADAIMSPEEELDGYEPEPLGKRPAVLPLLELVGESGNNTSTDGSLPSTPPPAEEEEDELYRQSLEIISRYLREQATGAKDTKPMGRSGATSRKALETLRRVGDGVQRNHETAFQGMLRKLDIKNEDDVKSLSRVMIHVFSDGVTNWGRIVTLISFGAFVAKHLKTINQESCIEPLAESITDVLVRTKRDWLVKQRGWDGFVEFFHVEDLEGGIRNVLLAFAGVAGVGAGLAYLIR
Calb biofilm kill: mixture kills Candida albicans biofilm cells; inhibition, % at 7.6 µM; C. albicans biofilm persisters + clotrimazole, fluorescence viability; primary screen in compound mixtures of four per well; AID 1242; 120,000 compounds, 0.02% hits;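 active = inhibition above 30.3% in the primary screen of four-compound pools, then above 30% when the compound was retested; inconclusive = passed the primary limit but could not be retested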;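 note: compounds exposed to preformed 24 h biofilms for 48 h; 0% = untreated biofilm control and 100% = clotrimazole plus chlorhexidine kill blank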
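Assay system: C. albicans biofilms / Medium: RPMI/MOPS medium, pH 7.0 / Schedule: biofilm formation 24 h, compound exposure 48 h, 37 °C / Measured by: Alamar Blue fluorescence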
Mcl1-Bid inh: disrupts binding of human Mcl-1 to Bid peptide. TR-FRET Mcl-1/Bid-Dy647 peptide binding, 1536-well. 220,000 compounds, 0.97% hits. Q07820. AID 1021. inhibition, % at 21.7 µM;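 active = compounds that cut the binding signal by more than half at the single screening dose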;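 note: His-tagged Mcl-1 with europium anti-His antibody binding Bid BH3 peptide; 0% = Mcl-1 plus peptide wells and 100% = peptide-only wells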
Bim-Mcl-1: human Bim-Mcl-1 interaction inhibition; Bead-based flow cytometry, Bim peptide-Mcl-1 binding; inhibition, % at 10 µM; 190,000 compounds, 0.1% hits; in the data active = inhibition above about 40%;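 note: 0% = no compound tracer wells and 100% = peptide blocker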
Arbovirus inh: antivirals against arbovirus infection; arbovirus infection cell-based antiviral screen; inhibition, % at 10 µM; 200,000 compounds, 0.37% hits; AID 1251; in the data active = inhibition above about 30%
Starred values were filed as active, the others as inactive; i = inactive; ? = inconclusive; . = no result given.

SMILES | m-calpain inh | Mcl1-Noxa inh | Calb biofilm kill | Mcl1-Bid inh | Bim-Mcl-1 | Arbovirus inh
Cc1ccc(-c2cc(-c3ccc(C)o3)nc(N)c2C#N)cc1 | i | 42 | . | -27 | 37 | -3
CN1CCN(CCc2nc3cc(NC(=O)c4ccco4)ccc3n2C)CC1 | 54* | 1 | 34 | -29 | . | .
NS(=O)(=O)c1cccc(NC(=O)CN2CCC(Cc3ccccc3)CC2)c1 | 78* | 1 | 17 | -9 | -6 | -28
O=C(NCCc1ccccn1)c1ccc(OC(F)F)cc1 | 89* | -3 | 14 | -25 | 0 | 11
O=C(O)C1Sc2[nH]c(=O)sc2C2c3ccc(O)cc3OC(=O)C12 (stereo not drawn) | -53 | 41 | 4 | -46 | 0 | 2
O=C(CNC(=O)c1ccccc1F)Nc1ccccc1C(F)(F)F | -14 | 16 | 6 | -28 | 0 | -2
CC1CC1C(=O)OCC(=O)Nc1ccc2[nH]c(=O)[nH]c2c1 (stereo not drawn) | -33 | 76* | 8 | 3 | 0 | 2
c1ccc(Nc2cccc(Nc3ccccc3)n2)cc1 | -4 | 72* | . | -21 | 32 | -8
CCCCCc1nnc(NC(=O)Cc2cccs2)s1 | -56 | 67* | . | 7 | 0 | 8
O=C(O)c1ccccc1/C=N/NC(=O)c1cc(-c2ccco2)nc2ccccc12 | -294 | 99* | 5 | 27 | . | .
Cc1oc2c(c1C(=O)Nc1cccc3ccccc13)CCCC2 | 58* | 17 | . | -30 | 1 | -4
COc1cscc1C(=O)O | 3 | -10 | 17 | 2 | . | .
O=c1oc(/C=C/c2ccco2)nc2sc3c(c12)CCC3 | -34 | -6 | . | -48 | 0 | 63*
COc1cc(/C=N/NC(=O)c2ccc(COc3ccccc3Cl)o2)cc(Br)c1O | -29 | 73* | 13 | 40 | -19 | 1
CS(=O)(=O)C1=NSC2=NC(=O)/C(=C\c3ccc(-c4ccccc4)o3)C(=N)N21 | -61 | 14 | 12 | -13 | 0 | 60*
COc1ccc(S(=O)(=O)N(C)C)cc1NCC(=O)Nc1cccc(C#N)c1 | -4 | 8 | -1 | -9 | -1 | 0
COc1ccccc1Cc1nc2ccccc2n1S(=O)(=O)c1ccc(Cl)cc1 | -2 | 0 | 13 | 59* | 0 | -2
CCc1ccccc1NS(=O)(=O)c1ccc2[nH]cc(C(=O)NC3CCCC3)c(=O)c2c1 | -14 | 72* | 6 | 66* | -2 | -28
CN=c1scc(-c2ccco2)n1/N=C/c1ccc(O)c(O)c1 | -113 | 73* | 9 | -40 | -1 | -8
CN1c2ccsc2C(O)=C(C(=S)Nc2ccc(F)c(Cl)c2)S1(=O)=O | -20 | 34 | . | 54* | -6 | 22
Cc1oc(-c2ccccc2)cc1C(=O)Nc1ccc(N(C)C)cc1 | 14 | 73* | . | 6 | 0 | -9
O=C(NNC(=O)c1ccc(NC(=O)c2ccccc2)cc1)c1ccccc1 | -2 | -17 | 15 | -31 | 0 | -10
O=C(NCCc1ccccc1)C(=S)N1CCCCC1 | -16 | 3 | 2 | -45 | 1 | 3
CC(C)OC(=O)CSc1nnc2n1C(C)(C)Cc1ccccc1-2 | 13 | -6 | . | -50 | -2 | -2
Cc1ccccc1C(=O)Oc1ccc(-c2csnn2)cc1 | 42 | 2 | 11 | -17 | . | .
SMILES | m-calpain inh | Mcl1-Noxa inh | Calb biofilm kill | Mcl1-Bid inh | Bim-Mcl-1 | Arbovirus inh
CC1=NN(C(N)=S)C(=O)C1N=Nc1ccc(O)cc1 (stereo not drawn) | 24 | 78* | 31 | -39 | 3 | -24
CCOc1ccc(N/C(=C(/C(Cl)=C(Cl)Cl)[N+](=O)[O-])n2cncn2)cc1 | i | 38 | . | 77* | 6 | -6
CCN1C(=O)C(C(=O)c2ccccc2)SC1=S (stereo not drawn) | -13 | 25 | 11 | -35 | -2 | -1
NNc1ccc(Cl)nn1 | -4 | -12 | 3 | -56 | . | .
CC1=NN2C(=N)/C(=C\c3ccc(SCc4ccccc4)o3)C(=O)N=C2S1 | -89 | 27 | . | -35 | 2 | 35*
O=C(c1ccc(CNS(=O)(=O)c2ccc(Br)cc2)cc1)N1CCCC1 | 22 | 4 | 10 | -33 | 42* | -1
CC1CCCN(Cc2cnc(Cl)s2)C1 (stereo not drawn) | 40 | -15 | . | -37 | -2 | 0
Cc1ccc(S(=O)(=O)/N=C2/C=C(Sc3ncn[nH]3)C(=O)c3ccccc32)c(C)c1 | 28 | 94* | 19 | 26 | 11 | -32
Brc1ccc(OCCCN2CCOCC2)cc1 | 21 | 8 | . | 65* | 1 | 8
CCCCCCCCNC1=CC(=O)CC(C)(C)C1 | 25 | 7 | 22 | -45 | . | .
CS(=O)(=O)c1ccc2nc(NC(=O)c3ccc(NS(=O)(=O)c4ccc(F)c(F)c4)cc3)sc2c1 | -78 | 6 | 11 | 64* | . | .
CN(CCOC(=O)c1ccc2c(c1)OCO2)C(C)(C)C | -11 | 13 | 19 | -5 | 0 | 2
COc1ccc(N2CCN(C(=O)COc3ncnc4ccccc34)CC2)cc1 | 14 | 32 | 10 | -43 | 0 | 6
Cc1ccc(S(=O)(=O)N(C)C)cc1NC(=O)CCNC(=O)c1ccccc1Cl | 2 | 24 | 12 | 8 | -2 | 6
CCCCC(O)(CCCC)C(=O)NN(C(=O)OC)c1ccc(C)cc1 | 9 | -35 | 10 | -21 | . | .
O=C(NC(Cc1ccccc1)C(=O)O)c1ccc(S(=O)(=O)N2CCCCC2)cc1 (stereo not drawn) | 3 | 18 | . | 99* | 2 | 0
CN(C)C(=O)/C(C#N)=C\c1cc(Br)c(Sc2ccc(Cl)cc2)o1 | -55 | 9 | 26 | 100* | -3 | 3
CCCCNC(=O)c1c(N)n(/N=C/c2ccccn2)c2nc3ccccc3nc12 | -194 | 32 | . | 32 | -3 | -4
Cc1ccc(-c2noc(-c3ccccc3C(=O)N3CCN(C)CC3)n2)cc1 | 2 | 6 | . | 71* | -3 | -5
CCOc1cc(N2CCOCC2)c(OCC)cc1NC(=O)COC(=O)c1cccc2ccccc12 | 5 | 18 | 17 | -8 | -4 | -1
CCC1CCCCN1S(=O)(=O)c1ccc(S(=O)(=O)N(Cc2ccccn2)CC2CCCO2)cc1 (stereo not drawn) | 12 | 90* | 10 | -15 | 1 | -3
COc1cc2c(cc1OC)C(c1cccs1)N(C(=S)NC(C)C)CC2 (stereo not drawn) | -35 | 23 | 15 | -42 | 0 | 0
Cc1ccccc1C(=O)NNC(=O)CSc1nnc(C)n1-c1ccccc1 | -6 | -8 | -2 | -19 | -6 | -10
O=C(Cn1cnc2scc(-c3cccc([N+](=O)[O-])c3)c2c1=O)NCc1ccco1 | -118 | 67* | 17 | -25 | -1 | -2
CCC(C)(C(=O)NC1CCCCC1)N(C(=O)CNC(=O)c1ccccc1)c1c(C)n(C)n(-c2ccccc2)c1=O (stereo not drawn) | -13 | 10 | 4 | -32 | 2 | 4
